High-throughput results (PubChem)
NR2E3 ag-1: inhibitors of NR2E3-RetCOR corepressor binding, primary screen, NR2E3 agonist project, biochemical, TR-FRET, GST-NR2E3, biotin-RetCOR; actives 0.12% (n = 320,000); inhibition of corepressor binding, % at 4.78 µM; Photoreceptor-specific nuclear receptor (Homo sapiens), Q9Y5X4; 1536-well;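 active means percent inhibition above the cutoff of mean plus 3 SD of all tested compounds, set per screening campaign, cut at about 20% in these data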;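 further: 0% = DMSO wells and 100% = biotin wells as full block of FRET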
Target sequence (Q9Y5X4 whole entry, looked up): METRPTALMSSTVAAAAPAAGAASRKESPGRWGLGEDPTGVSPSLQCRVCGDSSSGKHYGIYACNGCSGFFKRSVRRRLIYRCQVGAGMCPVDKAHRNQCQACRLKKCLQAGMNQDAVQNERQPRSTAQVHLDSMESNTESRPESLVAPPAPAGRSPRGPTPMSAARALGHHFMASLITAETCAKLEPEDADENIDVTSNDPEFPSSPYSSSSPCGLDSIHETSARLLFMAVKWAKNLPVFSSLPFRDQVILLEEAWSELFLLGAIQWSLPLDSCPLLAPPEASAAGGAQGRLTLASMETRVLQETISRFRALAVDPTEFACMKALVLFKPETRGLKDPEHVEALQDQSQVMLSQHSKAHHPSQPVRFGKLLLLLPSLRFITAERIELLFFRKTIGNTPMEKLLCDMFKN
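Format: 1536-well format; test system: GST-NR2E3 and biotin-RetCOR proteins; read-out basis: percent inhibition of TR-FRET ratio; timing: 5 h incubation at 4 °C; detection: time-resolved FRET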
Rev-erbA mod: modulators of Rev-erb alpha DNA binding, primary screen, biochemical, FITC-DNA, fluorescence polarization, uHTS | Nuclear receptor subfamily 1 group D member 1 (Homo sapiens), P20393 | Rev-erbα–FITC-DNA binding, 90 min | activity, % at 10 µM | actives 0.79% (n = 370,000);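 active means activity above about 14%, limit read from the data; passing the limit was not always enough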;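 further: 0% = DMSO wells with 35 nM protein and 100% = DMSO wells with 750 nM protein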
PKA-R1A act: activators of PKA-R1A holoenzyme, primary screen, biochemical, fluorescence polarization, Cy5-IP20, bovine R1A, mouse PKAc. actives 0.083% (n = 340,000). cAMP-dependent protein kinase type I-alpha regulatory subunit (Bos taurus) + …. activation, % at 11.4 µM. AID 504707, 2011. PKA-R1A dissociation; scaled: DMSO 0%, 113 µM cGMP 100%;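 active means percent activation above the mean of all tested compounds plus 3 SD, cut at about 19% in these data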;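 further: higher means more PKAc released from R1A so a rise in polarization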
NR2E3 ag-2: NR2E3 agonists in two-hybrid cells, primary screen, cell-based, luminescence, CHO-S, Gal4-NCOR/VP16-NR2E3; inhibition of corepressor binding, % at 3.98 µM; actives 0.35% (n = 360,000); Photoreceptor-specific nuclear receptor (Homo sapiens), Q9Y5X4; luciferase;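 active means inhibition above the mean of all tested compounds plus 3 SD, cut at about 70% in these data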;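 further: 0% = DMSO with NR2E3 transfected cells and 100% = cells lacking NR2E3 construct; higher means lower luciferase signal from less NR2E3 corepressor binding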
PKA-R2B act: activators of PKA-R2B holoenzyme, primary screen, biochemical, fluorescence polarization, Cy5-IP20, human; cAMP-dependent protein kinase catalytic subunit beta (Homo sapiens) + cAMP-dependent …; PKA-R2B holoenzyme dissociation; R2B truncated from residue 108, S112A mutant; 0% DMSO only, 100% 113 µM cGMP; activation, % at 11.4 µM; actives 0.079% (n = 340,000);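 active means activation above a cutoff set at the mean over all compounds plus 3 SD, cut at about 18% in these data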;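 further: higher means more holoenzyme dissociation and a rise in polarization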
PG9 binder: binders of HIV-1 gp120 antibody PG9, primary screen, biochemical, TR-FRET | HIV-1 gp120 / PG9 antibody interaction | TR-FRET gp120-PG9 antibody binding | inhibition, % at 6.7 µM | actives 0.43% (n = 360,000); in the data active means inhibition above about 8.5%
NR1D1 mod conf: modulators of Rev-erb alpha DNA binding, confirmation, biochemical, FITC-DNA, fluorescence polarization, single point | 90 min | actives 61% (n = 3,000) | AID 1259319, 2017 | shares compounds with Rev-erbA mod | activation, % at 25 µM;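 active means activation at or above a set limit, or at least 3 SD above the negative control mean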;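 further: 0% = 35 nM protein with DMSO and 100% = 750 nM protein high control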
RORg DNA counter: modulation of RORgamma DNA binding, dose response, counter-screen for Rev-erb alpha modulator project, biochemical, fluorescence polarization, FITC-DNA. shares compounds with Rev-erbA mod. purified RORgamma protein-FITC-DNA binding. IC50, µM. actives 8% (n = 910);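 active means Compounds whose fitted half-maximal concentration for disrupting protein-DNA binding is below 10 micromolar; the record names Rev-erb in its text, so the target is in doubt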
* = called active by the depositor; ! = not confirmed by another sample. The list is not random: actives were taken first. Their share in the collection is about 1.6%.

`Cc1ccc(-c2nnc(-n3ncc(C#N)c3N)c3ccccc23)cc1C` gave NR2E3 ag-1 -1, Rev-erbA mod 33*, PKA-R1A act 1, NR2E3 ag-2 -12, PKA-R2B act 6, PG9 binder -1 and NR1D1 mod conf 27*.
O=C1CCCC2=C1C1(CCCC1)N=C(Nc1nc3ccccc3o1)N2 was read as Rev-erbA mod 21*!, NR2E3 ag-2 -10, PG9 binder -2 and NR1D1 mod conf -4.
For Clc1ccc(-c2cc(-c3nnc4sc(Cc5cccs5)nn34)[nH]n2)cc1 the results were Rev-erbA mod 0.
CCOc1ccc(/C(CC)=N/NC(=O)C2(C)CC2(Br)Br)cc1 (configuration not stated) was read as NR2E3 ag-1 -3, Rev-erbA mod 31*, PKA-R1A act -7, NR2E3 ag-2 -3, PKA-R2B act 6, PG9 binder 0, NR1D1 mod conf 46* and RORg DNA counter >40.
For Cc1cc(O)c(Sc2ncn[nH]2)cc1NS(=O)(=O)c1ccc(Cl)cc1 the results were NR2E3 ag-1 2, Rev-erbA mod 7, PKA-R1A act 1, NR2E3 ag-2 14, PKA-R2B act 0 and PG9 binder -2.
Screening Cc1ccccc1C(=O)N(C)[C@H]1C[C@H]2c3[nH]c4c(-c5ccccc5)cccc4c3CCN2C(=O)[C@H]1[C@H](C)O returned Rev-erbA mod 13*, PG9 binder 1 and NR1D1 mod conf 2.
For COC(=O)c1sc(NC(=S)NC(=O)c2ccccc2F)nc1C the results were NR2E3 ag-1 2, Rev-erbA mod 43*, PKA-R1A act -4, NR2E3 ag-2 -109, PKA-R2B act -4, PG9 binder 2 and NR1D1 mod conf 0.
`CCCCn1c(-c2ccc(F)c(F)c2)nc2cc3[nH]c(=O)c(C(C)C)nc3cc21` gave NR2E3 ag-1 3, Rev-erbA mod 18*, PKA-R1A act 5, NR2E3 ag-2 3, PKA-R2B act -9, PG9 binder -2 and NR1D1 mod conf 14.
Screening COc1ccc(-c2ccc(C#N)c(SCC(=O)Nc3sc4c(c3C#N)CCC4)n2)cc1 returned NR2E3 ag-1 4, Rev-erbA mod 34*, PKA-R1A act -10, NR2E3 ag-2 -30, PKA-R2B act -14, PG9 binder 0 and NR1D1 mod conf 14.
For CCOc1ccc(CCNC(=O)c2cc(-c3ccccc3)c(N3CCOCC3)s2)cc1 the results were NR2E3 ag-1 3, Rev-erbA mod 91*, PKA-R1A act 0, NR2E3 ag-2 -50, PKA-R2B act -6, PG9 binder 2, NR1D1 mod conf 80* and RORg DNA counter >40.
`CCOC(=O)c1cc(-c2ccccc2)sc1NC(=O)CN1C(=O)c2ccccc2C1=O` gave NR2E3 ag-1 -1, Rev-erbA mod 33*, PKA-R1A act 10, NR2E3 ag-2 -43, PKA-R2B act -6, PG9 binder -1 and NR1D1 mod conf 8.
COC(=O)C[C@@H]1CC[C@@H]2[C@@H](COc3ccc(NS(=O)(=O)c4ccc(F)cc4)cc3C(=O)N2C)O1 was read as Rev-erbA mod 6.
For CCOc1ccc(-n2c(SCC(=O)c3ccccc3Cl)nnc2-c2ccncc2)cc1 the results were Rev-erbA mod -2.
For CN(C)/C=C1\C=C2C(=O)c3ccccc3N2C1=O the results were NR2E3 ag-1 -11, Rev-erbA mod 340*, PKA-R1A act -2, NR2E3 ag-2 -29, PKA-R2B act 5, PG9 binder -18, NR1D1 mod conf 229* and RORg DNA counter 1.1*.
CC(C)C[C@@H]1COc2cc(Br)ccc2S(=O)(=O)N1Cc1cn(Cc2ccc(Cl)cc2)nn1 was read as Rev-erbA mod -4.
O=C1CCC[C@H]2C[C@H](NCc3cccc(F)c3)CC[C@]23CCCN13 was read as Rev-erbA mod -1.
Cn1c(=O)c2[nH]c(SCC(=O)NCCc3cccc(F)c3)nc2n(C)c1=O was read as Rev-erbA mod -6.
`CN1CCN(c2ccccc2NC(=O)c2ccc(N3CCCC3)c([N+](=O)[O-])c2)CC1` gave NR2E3 ag-1 -2, Rev-erbA mod 16*, PKA-R1A act -6, NR2E3 ag-2 -32, PKA-R2B act 5, PG9 binder 0 and NR1D1 mod conf 9.
`O=S1(=O)c2ccc(N3CCSCC3)cc2Oc2ccccc2CN1Cc1cn(Cc2ccc(C(F)(F)F)cc2)nn1` gave Rev-erbA mod 3.
For Cc1ccc2nsnc2c1NC(=O)CCl the results were NR2E3 ag-1 -3, Rev-erbA mod 1, PKA-R1A act -8, NR2E3 ag-2 -2, PKA-R2B act -2 and PG9 binder 1.
Screening Nc1ccc2ccc(O)cc2c1 returned Rev-erbA mod 1, PKA-R1A act -8, NR2E3 ag-2 -41, PKA-R2B act -2 and PG9 binder -1.
`Cc1cc(-n2cnnn2)cc(C)c1S(=O)(=O)NCCOc1ccccc1` gave NR2E3 ag-1 -1, Rev-erbA mod 0, PKA-R1A act -7, NR2E3 ag-2 -7, PKA-R2B act -2 and PG9 binder -1.
CC(C)N1Cc2nnn(Cc3ccccc3)c2-c2cc(N3CCCC3)ccc2S1(=O)=O was read as Rev-erbA mod -3.
For CC(C)Cc1ccc(-c2cc3nc(NCCc4ccc(S(N)(=O)=O)cc4)ccn3n2)cc1 the results were Rev-erbA mod 35*, NR2E3 ag-2 -60, PG9 binder -1 and NR1D1 mod conf 24*.
